Published values collected from several papers.
Lines come from different studies, so protocols differ. pIC50: −log10 of the molar value.
Observed: enzyme activity
Action: inhibitor
HDAC8: Histone deacetylase 8 (HDAC8, Homo sapiens, UniProt Q9BY41)
HDAC1: Histone deacetylase 1 (HDAC1, Homo sapiens, UniProt Q13547)
PARP10: Protein mono-ADP-ribosyltransferase PARP10 (PARP10, Homo sapiens, UniProt Q53GL7)
Seed linoleate 13S-lipoxygenase-1: Seed linoleate 13S-lipoxygenase-1 (Glycine max, UniProt P08170)

| Compound | target | test | conditions | pIC50 |
| --- | --- | --- | --- | --- |
| O=C(NO)c1ccc(Cn2cnc3c(Nc4ccc(F)c(Cl)c4)ncnc32)cc1 | HDAC8 |  |  | 6.81 |
| CCCOc1ccc(N(Cc2nc(-c3ccccc3)cs2)C(=O)CCCCCC(=O)NO)cc1 | HDAC1 |  |  | 8.66 |
| O=c1[nH]c2c(nnn2-c2ccccc2)c2ccc(F)cc12 | PARP10 |  |  | < 5.00 |
| COc1ccc(N(Cc2nc(-c3ccc(C)cc3)cs2)C(=O)CCCCCC(=O)NO)cc1 | HDAC1 |  |  | 8.59 |
| Cc1ccc(Cn2nnc3c4ccccc4c(=O)[nH]c32)cc1 | PARP10 |  |  | 6.69 |
| c1c(N2CCCC2)nc(N2CCCC2)nc1N1CCNCC1 | Caspase-5 (CASP5, Homo sapiens, UniProt P51878) |  | with preincubation | 6.86 |
| O=C(NO)c1ccc(Cn2cnc3c(Nc4ccc(Cl)cc4)ncnc32)cc1 | HDAC1 | fluorescence |  | 6.78 |
| O=c1[nH]c2c(nnn2-c2ccc(Br)cc2)c2ccccc12 | PARP10 |  |  | < 5.00 |
| C=C(C)[C@@H]1CC[C@]2(C)CC[C@]3(C)[C@H](CC[C@@H]4[C@@]5(C)CC[C@H](O)C(C)(C)[C@@H]5CC[C@]43C)[C@@H]12 | Seed linoleate 13S-lipoxygenase-1 |  |  | 3.96 |
| Cc1ccc(Cn2nnc3c4cc(C)ccc4c(=O)[nH]c32)cc1 | PARP10 |  |  | < 5.00 |
| COc1ccc(N(Cc2csc(-c3ccc(Br)cc3)n2)C(=O)CCCCCC(=O)NO)cc1 | HDAC1 |  |  | 9.00 |
| Cc1ccc(Cn2nnc3c4ccc(C(F)(F)F)cc4c(=O)[nH]c32)cc1 | PARP10 |  |  | < 5.00 |
| O=C1CC[C@H](N2Cc3cc(N4CCN(CC5CCN(c6ccc([C@@H]7c8ccc(O)cc8CC[C@@H]7c7ccccc7)cc6)CC5)CC4)ccc3C2=O)C(=O)N1 | ATP-dependent translocase ABCB1 (ABCB1, Homo sapiens, UniProt P08183) |  |  | 6.05 |
| O=C(CCCCCC(=O)N(Cc1nc(-c2ccccc2)cs1)c1ccc(OCc2ccc(F)cc2)cc1)NO | HDAC1 |  |  | 8.42 |
| O=C(O[C@@H]1COC(=O)c2cc(O)c(O)c(O)c2-c2c(cc(O)c(O)c2O)C(=O)O[C@H]1[C@@H]1OC(=O)c2cc(O)c(O)c(O)c2-c2c(O)c(O)c(O)c3c2C(=O)O[C@H]1[C@@H]3O)c1cc(O)c(O)c(O)c1 | Seed linoleate 13S-lipoxygenase-1 |  |  | 4.44 |
| O=C(NO)c1ccc(Cn2cnc3c(Nc4cccc([N+](=O)[O-])c4)ncnc32)cc1 | HDAC8 |  |  | 6.93 |
| COc1ccc(N(Cc2nc(-c3ccc(Cl)cc3)cs2)C(=O)CCCCCC(=O)NO)cc1 | HDAC1 |  |  | 8.77 |
| COc1cccc(Cn2nnc3c4ccc(F)cc4c(=O)[nH]c32)c1 | PARP10 |  |  | 5.78 |
| COc1ccc(Nc2ncnc3c2ncn3Cc2ccc(C(=O)NO)cc2)cc1 | HDAC1 | fluorescence |  | 6.59 |
| COc1ccc(N(Cc2nc(-c3cccc(Cl)c3)cs2)C(=O)CCCCCC(=O)NO)cc1 | HDAC1 |  |  | 8.31 |
| Nc1cnccc1Nc1ccc(Cl)c(Cl)c1 | Uracil-DNA glycosylase (UNG, Homo sapiens, UniProt P13051) |  |  | < 4.00 |
| COc1ccc(N(Cc2nc(-c3ccc(F)cc3)cs2)C(=O)CCCCCC(=O)NO)cc1 | HDAC1 |  |  | 9.05 |
| COc1cccc(Cn2nnc3c4ccccc4c(=O)[nH]c32)c1 | PARP10 |  |  | 6.66 |
| Cc1ccc(S(=O)(=O)NNc2ccc([N+](=O)[O-])cc2[N+](=O)[O-])cc1 | Polyunsaturated fatty acid 5-lipoxygenase (ALOX5, Homo sapiens, UniProt P09917) |  |  | 5.88 |
| COc1ccc(N(Cc2csc(-c3ccccc3)n2)C(=O)CCCCCC(=O)NO)cc1 | HDAC1 |  |  | 8.96 |
| O=c1[nH]c2c(nnn2Cc2ccccc2)c2ccc(F)cc12 | PARP10 |  |  | 6.03 |
